“And” between values parts separate entries of the source, which are not always exact repeats. Equal values may be shown once.
Legend:
Fibroblast = test: Multiplex assay against human fibroblast; assay type: toxicity, cell-based
In short: (§1)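 Live cells carried four stains from seeding: Hoechst33342, BioTracker Green Microtubule Cytoskeleton Dye, MitoTracker Red and Annexin V Alexa Fluor 680. They were imaged on a CQ1 microscope at 37°C and 5% CO2 after compound addition. Using CellPathfinder machine-learning gating, cells were split into Hoechst high-intensity objects or normal cells, normal cells into healthy, pyknosed or fragmented nuclei, and pyknosed cells into mitotic or apoptotic; tubulin, mitochondrial-mass and membrane-permeability phenotypes are per cents of healthy-nucleus cells.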

U2OS = test: Multiplex assay against U2OS; assay type: toxicity, cell-based; details: human; in short: as §1
[1] = 24 h, 10 µM, compound concentration 10 uM
[2] = 48 h, 1 µM, compound concentration 1 uM
[3] = 48 h, 10 µM, compound concentration 10 uM
[4] = 12 h, 1 µM, compound concentration 1 uM
[5] = 12 h, 10 µM, compound concentration 10 uM
[6] = 24 h, 1 µM, compound concentration 1 uM

Cc1noc(C)c1-c1cnc2c(-c3ccc(C(=O)O)cc3)cn([C@@H](C)c3ccccn3)c2c1 [PLX-51107]
Population Mitochondria Different-Phenotype (%) (Fibroblast; [1]): 11.18% and 6.63%
Population Mitotic Cells (%) (Fibroblast; [1]): 80% and 85.19%
Population Normal (%) (Fibroblast; [1]): 100%
Population Pyknosed Nuclei (%) (Fibroblast; [1]): 7.54% and 11.2%
Population Tubulin-Different-Phenotype (%) (Fibroblast; [1]): 12.94% and 15.31%
Total Cell Count (Fibroblast; [1]): 199 and 241
Population Apoptotic (%) (Fibroblast; [2]): 30%
Population Fragmented Nuclei (%) (Fibroblast; [2]): 11.06% and 8.8%
Population Healthy Nuclei (%) (Fibroblast; [2]): 84.13% and 87.2%
Population Hoechst High Intensity Objects (%) (Fibroblast; [2]): 0%
Population Membrane Permeable-Phenotype (%) (Fibroblast; [2]): 0.57% and 3.67%
Population Mitotic Cells (%) (Fibroblast; [2]): 70%
Population Normal (%) (Fibroblast; [2]): 100%
Population Pyknosed Nuclei (%) (Fibroblast; [2]): 4.81% and 4%
Population Tubulin-Different-Phenotype (%) (Fibroblast; [2]): 4.57% and 11.93%
Total Cell Count (Fibroblast; [2]): 208 and 250
Population Apoptotic (%) (Fibroblast; [3]): 28.57% and 50%
Population Fragmented Nuclei (%) (Fibroblast; [3]): 7% and 9.25%
Population Healthy Nuclei (%) (Fibroblast; [3]): 86% and 83.7%
Population Hoechst High Intensity Objects (%) (Fibroblast; [3]): 0%
Population Membrane Permeable-Phenotype (%) (Fibroblast; [3]): 3.49% and 1.05%
Population Mitotic Cells (%) (Fibroblast; [3]): 71.43% and 50%
Population Normal (%) (Fibroblast; [3]): 100%
Population Pyknosed Nuclei (%) (Fibroblast; [3]): 7% and 7.05%
Population Tubulin-Different-Phenotype (%) (Fibroblast; [3]): 10.47% and 9.47%
Total Cell Count (Fibroblast; [3]): 200 and 227
Population Apoptotic (%) (U2OS; [4]): 28.33% and 48.15%
Population Fragmented Nuclei (%) (U2OS; [4]): 2.1% and 1.04%
Population Healthy Nuclei (%) (U2OS; [4]): 85.32% and 84.97%
Population Hoechst High Intensity Objects (%) (U2OS; [4]): 0%
Population Membrane Permeable-Phenotype (%) (U2OS; [4]): 0.25% and 4.88%
Population Mitochondria Different-Phenotype (%) (U2OS; [4]): 0% and 5.49%
Population Mitotic Cells (%) (U2OS; [4]): 71.67% and 51.85%
Population Normal (%) (U2OS; [4]): 100%
Population Pyknosed Nuclei (%) (U2OS; [4]): 12.58% and 13.99%
Population Tubulin-Different-Phenotype (%) (U2OS; [4]): 0.74% and 3.05%
Total Cell Count (U2OS; [4]): 477 and 193
Population Apoptotic (%) (U2OS; [5]): 30.77% and 33.33%
Population Fragmented Nuclei (%) (U2OS; [5]): 2.92% and 1.9%
Population Healthy Nuclei (%) (U2OS; [5]): 82.47% and 82.91%
Population Hoechst High Intensity Objects (%) (U2OS; [5]): 0%
Population Membrane Permeable-Phenotype (%) (U2OS; [5]): 1.36% and 3.05%
Population Mitochondria Different-Phenotype (%) (U2OS; [5]): 0.27% and 7.63%
Population Mitotic Cells (%) (U2OS; [5]): 69.23% and 66.67%
Population Normal (%) (U2OS; [5]): 100%
Population Pyknosed Nuclei (%) (U2OS; [5]): 14.61% and 15.19%
Population Tubulin-Different-Phenotype (%) (U2OS; [5]): 1.36% and 1.53%
Total Cell Count (U2OS; [5]): 445 and 158
Population Apoptotic (%) (U2OS; [6]): 32.76% and 59.26%
Population Fragmented Nuclei (%) (U2OS; [6]): 3.22% and 5.11%
Population Healthy Nuclei (%) (U2OS; [6]): 87.88% and 85.04%
Population Hoechst High Intensity Objects (%) (U2OS; [6]): 0%
Population Membrane Permeable-Phenotype (%) (U2OS; [6]): 0.52% and 4.29%
Population Mitochondria Different-Phenotype (%) (U2OS; [6]): 0.35% and 3.86%
Population Mitotic Cells (%) (U2OS; [6]): 67.24% and 40.74%
Population Normal (%) (U2OS; [6]): 100%
Population Pyknosed Nuclei (%) (U2OS; [6]): 8.9% and 9.85%
Population Tubulin-Different-Phenotype (%) (U2OS; [6]): 0.52% and 2.15%
Total Cell Count (U2OS; [6]): 652 and 274
Population Apoptotic (%) (U2OS; [1]): 43.37% and 43.48%
Population Fragmented Nuclei (%) (U2OS; [1]): 5.51% and 6.04%
Population Healthy Nuclei (%) (U2OS; [1]): 79.23% and 81.32%
Population Hoechst High Intensity Objects (%) (U2OS; [1]): 0%
Population Membrane Permeable-Phenotype (%) (U2OS; [1]): 0.93% and 2.7%
Population Mitochondria Different-Phenotype (%) (U2OS; [1]): 0% and 4.73%
Population Mitotic Cells (%) (U2OS; [1]): 56.63% and 56.52%
Population Normal (%) (U2OS; [1]): 100%
Population Pyknosed Nuclei (%) (U2OS; [1]): 15.26% and 12.64%
Population Tubulin-Different-Phenotype (%) (U2OS; [1]): 0.46% and 0.68%
Total Cell Count (U2OS; [1]): 544 and 182
Population Apoptotic (%) (U2OS; [2]): 51.49% and 72.73%
Population Fragmented Nuclei (%) (U2OS; [2]): 10.29% and 4.03%
Population Healthy Nuclei (%) (U2OS; [2]): 80.83% and 86.62%
Population Hoechst High Intensity Objects (%) (U2OS; [2]): 0%
Population Membrane Permeable-Phenotype (%) (U2OS; [2]): 0.44% and 2.21%
Population Mitochondria Different-Phenotype (%) (U2OS; [2]): 0.11% and 1.47%
Population Mitotic Cells (%) (U2OS; [2]): 48.51% and 27.27%
Population Normal (%) (U2OS; [2]): 100%
Population Pyknosed Nuclei (%) (U2OS; [2]): 8.88% and 9.34%
Population Tubulin-Different-Phenotype (%) (U2OS; [2]): 0.44% and 1.47%
Total Cell Count (U2OS; [2]): 1137 and 471
Population Apoptotic (%) (U2OS; [3]): 58.54% and 60.87%
Population Fragmented Nuclei (%) (U2OS; [3]): 17.75% and 9.91%
Population Healthy Nuclei (%) (U2OS; [3]): 65.96% and 70.26%
Population Hoechst High Intensity Objects (%) (U2OS; [3]): 0%
Population Membrane Permeable-Phenotype (%) (U2OS; [3]): 0.6% and 1.84%
Population Mitochondria Different-Phenotype (%) (U2OS; [3]): 0% and 2.45%
Population Mitotic Cells (%) (U2OS; [3]): 41.46% and 39.13%
Population Normal (%) (U2OS; [3]): 100%
Population Pyknosed Nuclei (%) (U2OS; [3]): 16.29% and 19.83%
Population Tubulin-Different-Phenotype (%) (U2OS; [3]): 1.2% and 0.61%

Reference: ChEMBL document CHEMBL5724801, “EUbOPEN Chemogenomics Library - Multiplex” (2024)
